The values that follow come from PubChem BioAssay.

Molecules are shown by their SMILES. Calls of active or inactive are those of the source.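 Rule for the calls, unless noted: active = visual image review flags a hit and inhibition of aggregation exceeds 20%; inconclusive = visual hit but inhibition at or below 20%; inactive = no hit on visual image review.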

The nature of experiment [1]: inhibitors of TNFa-induced NFkB p65 translocation, primary screen, imaging, HUVEC, MLSMR starter and 10KST1 sets (AID 438;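 active = inhibition above 20% together with a positive visual image hit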;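 note: compound added about 3h40 before a 20 min TNFalpha stimulation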;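 for inhibition: signal is the nuclear over cytoplasmic p65 intensity ratio per well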). The following applies: HUVEC TNFa-induced p65 nuclear translocation; cell count: measured here: nuclei count (cytotoxicity indicator), at 2.08 µM; inhibition: at 2 µM, stronger effect = higher value, 0% TNFa-plus-vehicle, 100% no-TNFa wells.
Experiment [2] in a line: reduction of polyQ htt aggregates in cells – imaging, exon1htt(103Q)mCFP cells, high-content imaging, primary screen (AID 483).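 For nuclei count: percent of the per-plate median nuclei count of sample wells.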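 Note: compound exposure lasted 3 days before fixation.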 The following applies: exon1htt(103Q)mCFP cell line, aggregate imaging, at 2 µM; inhibition of aggregation: stronger effect = higher value; nuclei count: measured here: cell count, toxicity.
Experiment [3] can be described thus: endothelial E-selectin expression blockers – imaging, HUVEC, immunofluorescence, MLSMR starter and 10KST1 sets, primary screen (AID 487;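 active = visually confirmed hit in the image check and inhibition above 20%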;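 for inhibition: signal is fraction of cell area covered by stained E-selectin grains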;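 for nuclei count: 100% = median nuclei count of all wells on the same plate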). The following applies: HUVEC TNFalpha-induced E-selectin immunofluorescence imaging, at 2 µM; inhibition: stronger effect = higher value; nuclei count: measured here: cell number, toxicity.
Experiment [4] concerns the target Voltage-gated potassium channel subunit beta-2 (Rattus norvegicus) (UniProt P62483). Briefly: inhibitors of rat Kvbeta2 reductase activity – biochemical, NADPH fluorescence, primary screen (AID 622;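 active = fluorescence slope higher than the sample average by over 3 SD, cut at about -0.22 in these data, passing the limit was not always enough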;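 note: slope of raw intensity against log time taken from 70 to 1610 s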). The following applies: recombinant KvBeta, 4-cyanobenzaldehyde reduction, at 10 µM, stronger effect = higher value.
For experiment [5] the target is unchanged. Put plainly: enhancers of rat Kvbeta2 NADPH turnover – biochemical, NADPH fluorescence, primary screen (AID 623;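 active = NADPH fluorescence slope more negative than the mean of all samples by about 3 SD, 99.7% confidence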;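 note: fluorescence intensity change per second fitted from 20 to 320 s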). Conditions: Recombinant KvBeta, NADPH fluorescence decrease slope, 10 min; at 10 µM; stronger effect = lower value.
The target in experiment [6] is Muscarinic acetylcholine receptor M4 (Homo sapiens) (UniProt P08173). Briefly: M4-linked GIRK flux change, two-sided – cell-based, HEK293 M4/GIRK, thallium flux, BTC-AM, M4 allosteric agonist project, primary screen (AID 625;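 active = fluorescence slope after compound addition differing from the mean of all tested samples at 99.7% confidence, mostly higher but some lower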;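 note: thallium influx through GIRK channels coupled to M4 in HEK293 cells with BTC-AM dye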). The following applies: at 10 µM, actives lie on both sides. The essentials:
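Assay system: HEK293 cells with M4 receptor and GIRK channels / Controls: carbachol and DMSO controls / Schedule: 1 h dye loading, 2 min kinetic read / Technique: kinetic fluorescence with BTC-AM dye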

Experiment [7] is described as follows: blockers of RIG-like receptor reporter activation – cell-based, Sendai virus stimulus, luciferase, 10K MLSCN set, TLR/RLR signaling modifier project, primary screen (AID 602276;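 active = inhibition at or above 50% at 10 µM; inactive = inhibition below 50%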;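 note: firefly luciferase from ISG56 promoter only with Renilla not read in this screen; 0% = Sendai virus plus DMSO and 100% = medium plus DMSO without virus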). Conditions: HEK293 RL24 IRF3 luciferase reporter, at 10 µM, stronger effect = higher value. (In general: Reporter assays use an easily measured gene product as a stand-in for the process of interest.)

A short description of experiment [8]: TLR3 IRF3 reporter activation blockers – cell-based, poly I:C stimulus, luciferase, 10K MLSCN set, primary screen (AID 602277;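 active = inhibition of the reporter signal at or above 50%; inactive = inhibition below 50%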). Conditions: HEK293-TLR3 RL24 IRF3 luciferase reporter, at 10 µM, stronger effect = higher value.

Sequence of Muscarinic acetylcholine receptor M4 (Homo sapiens) (P08173 whole entry, looked up): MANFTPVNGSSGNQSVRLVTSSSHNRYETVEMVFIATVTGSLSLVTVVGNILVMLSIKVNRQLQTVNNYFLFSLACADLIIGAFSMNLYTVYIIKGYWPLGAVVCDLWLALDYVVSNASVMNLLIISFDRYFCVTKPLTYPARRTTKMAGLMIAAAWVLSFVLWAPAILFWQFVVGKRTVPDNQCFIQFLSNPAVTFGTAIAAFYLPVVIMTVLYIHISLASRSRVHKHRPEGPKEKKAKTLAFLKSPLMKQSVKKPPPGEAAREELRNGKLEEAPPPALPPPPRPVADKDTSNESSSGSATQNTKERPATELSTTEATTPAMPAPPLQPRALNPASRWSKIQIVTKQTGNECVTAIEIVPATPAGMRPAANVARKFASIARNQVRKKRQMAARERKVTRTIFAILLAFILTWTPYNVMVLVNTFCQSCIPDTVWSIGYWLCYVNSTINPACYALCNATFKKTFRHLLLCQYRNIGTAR
Sequence of Voltage-gated potassium channel subunit beta-2 (Rattus norvegicus) (P62483 whole entry, looked up): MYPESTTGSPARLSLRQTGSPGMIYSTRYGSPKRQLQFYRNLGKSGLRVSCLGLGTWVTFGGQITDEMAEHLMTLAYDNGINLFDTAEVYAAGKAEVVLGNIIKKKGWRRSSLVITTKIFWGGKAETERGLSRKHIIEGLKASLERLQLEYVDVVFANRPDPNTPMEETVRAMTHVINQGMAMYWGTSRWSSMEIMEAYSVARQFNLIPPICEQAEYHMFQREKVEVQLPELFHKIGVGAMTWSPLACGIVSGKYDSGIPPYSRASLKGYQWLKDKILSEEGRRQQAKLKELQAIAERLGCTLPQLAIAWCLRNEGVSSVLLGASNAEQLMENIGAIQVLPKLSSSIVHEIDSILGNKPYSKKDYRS

For the molecule `Cc1ccc(C)c(-n2c(Cc3cc(=O)[nH]c(=O)[nH]3)nnc2SCC(=O)NCc2ccco2)c1`, the cell count in experiment [1] came to 254. Besides, the inhibition is -4.3% (inactive) in experiment [1], 65.5% (active) in experiment [3], -2% (inactive) in experiment [7] and 5.02% (inactive) in experiment [8]. The inhibition of aggregation in experiment [2] was -32.9% (inactive). Further, the nuclei count is 74.4% in experiment [2] and 64% in experiment [3]. Further, the fluorescence slope in experiment [4] was -0.549 (inactive); in experiment [6], 0.00457 (inactive). In addition, the NADPH fluorescence slope in experiment [5] is -6.1e-05 (inactive).

Take `CCc1ccc(NS(=O)(=O)c2ccc3[nH]cc(C(=O)N4CCCCC4)c(=O)c3c2)cc1`: in experiment [1], the cell count was 672. Moreover, the inhibition was 13.7% (inactive) in experiment [1], 2.5% (inactive) in experiment [3], 20.2% (inactive) in experiment [7] and 24.4% (inactive) in experiment [8]. Besides, in experiment [2], the inhibition of aggregation was 14.2% (inactive). Further, the results for the nuclei count in experiment [2] and in experiment [3] were 86% and 81.2%, respectively. Besides, the fluorescence slope is -0.562 (inactive) in experiment [4] and 0.00784 (inactive) in experiment [6]. Moreover, in experiment [5], the NADPH fluorescence slope was -5.7e-05 (inactive).

`CSc1cccc(NC(=O)C2CCN(S(C)(=O)=O)CC2)c1`: in experiment [1], the cell count is 248. Further, the inhibition in experiment [1] was 3.5% (inactive); in experiment [3], -296% (inactive); in experiment [7], 13.5% (inactive); in experiment [8], 13.6% (inactive). Also, the inhibition of aggregation in experiment [2] is 16.4% (inactive). Moreover, the nuclei count in experiment [2] amounted to 80.7%; in experiment [3] it was 120%. In addition, the fluorescence slope is -0.438 (inactive) in experiment [4] and 0.00544 (inactive) in experiment [6]. Besides, in experiment [5], the NADPH fluorescence slope is 3.2e-05 (inactive).

Turning to `CS(=O)(=O)N(CC(=O)NCc1ccccn1)c1ccc2c(c1)OCCO2`, in experiment [1], the cell count turned out to be 755. For the same molecule, the inhibition is -7.5% (inactive) in experiment [1], 26% (inactive) in experiment [3], 14.9% (inactive) in experiment [7] and 15.8% (inactive) in experiment [8]. The inhibition of aggregation in experiment [2] was 13% (inactive). Further, the nuclei count in experiment [2] is 101%; in experiment [3] it was 78.9%. Further, the figures for the fluorescence slope in experiment [4] and in experiment [6] were -0.515 (inactive) and 0.00626 (inactive), respectively. Besides, in experiment [5], the NADPH fluorescence slope is -4.7e-06 (inactive).

`Cc1nn(-c2ccccc2)c(C)c1C(=O)OCC(=O)c1c(N)n(CC(C)C)c(=O)n(C)c1=O`: the cell count in experiment [1] was 486. In addition, the inhibition is 4.2% (inactive) in experiment [1], -65.4% (inactive) in experiment [3], 4.86% (inactive) in experiment [7] and -99.7% (inactive) in experiment [8]. Moreover, the inhibition of aggregation in experiment [2] is -2.5% (inactive). In addition, the nuclei count in experiment [2] was found to be 78.8%; in experiment [3], 127%. Also, the fluorescence slope in experiment [4] is -0.504 (inactive); in experiment [6], 0.00552 (inactive). For the same molecule, the NADPH fluorescence slope in experiment [5] is 0.000168 (inactive).

As to `Cn1nc(-c2ccc(C(=O)NCC3CCCO3)cc2)c2ccccc2c1=O` (centres undefined), the cell count in experiment [1] turned out to be 796. The inhibition was -3.5% (inactive) in experiment [1], -18.3% (inactive) in experiment [3], 19.3% (inactive) in experiment [7] and 31.4% (inactive) in experiment [8]. The inhibition of aggregation in experiment [2] was 37.8% (inactive). The results for the nuclei count in experiment [2] and in experiment [3] were 104% and 116%, respectively. Also, the fluorescence slope in experiment [4] is -0.574 (inactive); in experiment [6], 0.00681 (inactive). Moreover, the NADPH fluorescence slope in experiment [5] was -5.3e-05 (inactive).

As for `CC1=C(C#N)C(c2ccoc2)C(C(=O)OCc2ccccc2)=C(N)S1` (centres undefined), in experiment [1], the cell count was 482. Moreover, the inhibition was 1% (inactive) in experiment [1], -90% (inactive) in experiment [3], 9.67% (inactive) in experiment [7] and 11.7% (inactive) in experiment [8]. Also, the inhibition of aggregation in experiment [2] is -13.3% (inactive). The nuclei count in experiment [2] worked out at 84.8%; in experiment [3], 102%. In addition, the results for the fluorescence slope in experiment [4] and in experiment [6] were -0.524 (inactive) and 0.0045 (inactive), respectively. In experiment [5], the NADPH fluorescence slope is -0.000129 (inactive).

In the case of `CC1(c2ccncc2)Nc2ccccc2-c2nc3ccccc3n21` (centres undefined), the cell count in experiment [1] turned out to be 394. Further, the inhibition in experiment [1] was -13.4% (inactive); in experiment [3] it was -182% (inactive); in experiment [7], 6.46% (inactive); in experiment [8], -10% (inactive). Moreover, the inhibition of aggregation in experiment [2] was 6.2% (inactive). For the same molecule, the figures for the nuclei count in experiment [2] and in experiment [3] were 69.9% and 122%, respectively. Further, the results for the fluorescence slope in experiment [4] and in experiment [6] were -0.454 (inactive) and 0.00581 (inactive), respectively. In addition, the NADPH fluorescence slope in experiment [5] was -2.1e-05 (inactive).

Regarding `CCN(CC)CCCN(Cc1cc2cc(OC)ccc2[nH]c1=O)C(=O)Nc1ccccc1`, the cell count in experiment [1] is 327. Further, the inhibition is 7.1% (inactive) in experiment [1], -31.9% (inactive) in experiment [3], 17.1% (inactive) in experiment [7] and 29.7% (inactive) in experiment [8]. The inhibition of aggregation in experiment [2] is -3.3% (inactive). Also, the results for the nuclei count in experiment [2] and in experiment [3] were 86.4% and 105%, respectively. In addition, the values for the fluorescence slope in experiment [4] and in experiment [6] were -0.382 (inactive) and 0.00643 (inactive), respectively. Besides, in experiment [5], the NADPH fluorescence slope is -5.9e-06 (inactive).

Take `COC(=O)c1[nH]c2ccccc2c1NS(=O)(=O)c1ccc(OC)cc1OC`: in experiment [1], the cell count stood at 655. Also, the inhibition was -11.9% (inactive) in experiment [1], -72% (inactive) in experiment [3], 19.9% (inactive) in experiment [7] and 37.3% (inactive) in experiment [8]. For the same molecule, the inhibition of aggregation in experiment [2] is 13% (inactive). In addition, the nuclei count stood at 103% in experiment [2] and 118% in experiment [3]. Also, the fluorescence slope is -0.524 (inactive) in experiment [4] and 0.00563 (inactive) in experiment [6]. The NADPH fluorescence slope in experiment [5] was -0.000111 (inactive).

With `CCN(CC)C(=O)c1ccc(NS(=O)(=O)c2ccccc2)cc1`, the cell count in experiment [1] is 444. For the same molecule, the inhibition in experiment [1] is 0.9% (inactive); in experiment [3], -22.4% (inactive); in experiment [7], -7.99% (inactive); in experiment [8] it was -12.2% (inactive). Further, the inhibition of aggregation in experiment [2] was -9.8% (inactive). In addition, the values for the nuclei count in experiment [2] and in experiment [3] were 112% and 117%, respectively. Also, the fluorescence slope in experiment [4] is -0.478 (inactive); in experiment [6], 0.0035 (inactive). The NADPH fluorescence slope in experiment [5] was -0.000282 (inactive).

As to `Cc1cc(C)n2nc3nc(N4CCCCC4)nc(-c4ccco4)c3c2n1`, the cell count in experiment [1] stood at 315. Further, the inhibition in experiment [1] is -2.2% (inactive); in experiment [3] it was -260% (inactive); in experiment [7], 12.6% (inactive); in experiment [8], 2.12% (inactive). Further, the inhibition of aggregation in experiment [2] is -24.4% (inactive). The nuclei count in experiment [2] is 105%; in experiment [3], 86.7%. Further, the fluorescence slope in experiment [4] was -0.433 (inactive); in experiment [6], 0.00465 (inactive). In addition, the NADPH fluorescence slope in experiment [5] was 1e-05 (inactive).

Consider `COc1ccc(-n2c(SCC(=O)Nc3ccc(C(=O)O)cc3)nnc2-c2cccs2)cc1`, for which the cell count in experiment [1] is 443. Moreover, the inhibition in experiment [1] was 2.8% (inactive); in experiment [3] it was -43.4% (inactive); in experiment [7] it was 0.267% (inactive); in experiment [8] it was 6.83% (inactive). The inhibition of aggregation in experiment [2] is -7.1% (inactive). Also, the figures for the nuclei count in experiment [2] and in experiment [3] were 91.6% and 150%, respectively. The fluorescence slope in experiment [4] was -0.451 (inactive); in experiment [6], 0.00524 (inactive). For the same molecule, the NADPH fluorescence slope in experiment [5] is -0.000238 (inactive).

Regarding `COc1ccc(C2CC(=O)c3cnc(NC(=O)c4ccccc4OC)nc3C2)c(OC)c1` (centres undefined), the cell count in experiment [1] came out at 434. Moreover, the inhibition in experiment [1] is -6.7% (inactive); in experiment [3] it was -80.1% (inactive); in experiment [7], 14.1% (inactive); in experiment [8] it was 6.68% (inactive). For the same molecule, in experiment [2], the inhibition of aggregation was 15% (inactive). The values for the nuclei count in experiment [2] and in experiment [3] were 94.2% and 107%, respectively. The fluorescence slope in experiment [4] is -0.459 (inactive); in experiment [6] it was 0.00664 (inactive). Moreover, the NADPH fluorescence slope in experiment [5] is 0.000189 (inactive).

What is called inhibition is the drop in the measured response relative to a control, in per cent.
